Assay results from ChEMBL document CHEMBL4706495, “A novel class of small molecule inhibitors with radioprotective properties” (Eur J Med Chem, 2020).

What was measured:
MCF7 [1] = assay: Cytotoxicity against human MCF7 cells assessed as cell viability at 1 uM measured after 48 hrs by WST-1 assay relative to control; format: functional; conditions: read-out: Activity
HeLa [2] = assay: Cytotoxicity against human HeLa cells assessed as cell viability at 1 uM measured after 48 hrs by WST-1 assay relative to control; format: functional; conditions: read-out: Activity
A549 [3] = assay: Cytotoxicity against human A549 cells assessed as cell viability at 1 uM measured after 48 hrs by WST-1 assay relative to control; format: functional; conditions: read-out: Activity
SAOS-2 [4] = assay: Cytotoxicity against human SAOS-2 cells assessed as cell viability at 1 uM measured after 48 hrs by WST-1 assay relative to control; format: functional; conditions: read-out: Activity
[5] = Cytotoxicity against human MRC5 cells assessed as cell viability at 1 uM measured after 48 hrs by WST-1 assay relative to control; format: cell-based; conditions: read-out: Activity
HT-29 [6] = assay: Cytotoxicity against human HT-29 cells assessed as cell viability at 1 uM measured after 48 hrs by WST-1 assay relative to control; format: functional; conditions: read-out: Activity
PANC-1 [7] = assay: Cytotoxicity against human PANC-1 cells assessed as cell viability at 1 uM measured after 48 hrs by WST-1 assay relative to control; format: functional; conditions: read-out: Activity
A2780 [8] = assay: Cytotoxicity against human A2780 cells assessed as cell viability at 1 uM measured after 48 hrs by WST-1 assay relative to control; format: functional; conditions: read-out: Activity
Jurkat [9] = assay: Cytotoxicity against human Jurkat cells assessed as cell viability at 1 uM measured after 48 hrs by WST-1 assay relative to control; format: functional; conditions: read-out: Activity
MOLT-4 [10] = assay: Cytotoxicity against human MOLT-4 cells assessed as cell viability at 1 uM measured after 48 hrs by WST-1 assay relative to control; format: functional; conditions: read-out: Activity
Jurkat [11] = assay: Cytotoxicity against human Jurkat cells assessed as cell viability at 100 uM measured after 48 hrs by WST-1 assay relative to control; format: functional; conditions: read-out: Activity
Procedure, shortened: (§1)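 Ten-line human panel (9 cancer, 1 non-cancerous). Cells were seeded at a pre-established optimal density (500–30 × 10³ per well) and settled overnight. Compounds came from 10 mM DMSO stocks and were tested at two concentrations. WST-1 readout followed the manufacturer's protocol at the end of cultivation. Viability is expressed as % of untreated control cells, mean of three independent experiments.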

PANC-1 [12] = assay: Cytotoxicity against human PANC-1 cells assessed as cell viability at 100 uM measured after 48 hrs by WST-1 assay relative to control; format: functional; conditions: read-out: Activity; procedure, shortened: as §1
A2780 [13] = assay: Cytotoxicity against human A2780 cells assessed as cell viability at 100 uM measured after 48 hrs by WST-1 assay relative to control; format: functional; conditions: read-out: Activity; procedure, shortened: as §1
MOLT-4 [14] = assay: Cytotoxicity against human MOLT-4 cells assessed as cell viability at 100 uM measured after 48 hrs by WST-1 assay relative to control; format: functional; conditions: read-out: Activity; procedure, shortened: as §1
A549 [15] = assay: Cytotoxicity against human A549 cells assessed as cell viability at 100 uM measured after 48 hrs by WST-1 assay relative to control; format: functional; conditions: read-out: Activity; procedure, shortened: as §1
A2780 [16] = assay: Cytotoxicity against human A2780 cells assessed as cell viability at 10 uM measured after 48 hrs by WST-1 assay relative to control; format: functional; conditions: read-out: Activity; procedure, shortened: as §1
[17] = Cytotoxicity against human MRC5 cells assessed as cell viability at 10 uM measured after 48 hrs by WST-1 assay relative to control; format: cell-based; conditions: read-out: Activity; procedure, shortened: as §1
HT-29 [18] = assay: Cytotoxicity against human HT-29 cells assessed as growth percent at 100 uM by WST-1 assay relative to control; format: functional; conditions: HT-29, read-out: Activity, time 48 hrs
MOLT-4 [19] = assay: Cytotoxicity against human MOLT-4 cells assessed as cell viability at 10 uM measured after 48 hrs by WST-1 assay relative to control; format: functional; conditions: read-out: Activity; procedure, shortened: as §1
SAOS-2 [20] = assay: Cytotoxicity against human SAOS-2 cells assessed as cell viability at 100 uM measured after 48 hrs by WST-1 assay relative to control; format: functional; conditions: read-out: Activity; procedure, shortened: as §1
[21] = Cytotoxicity against human MRC5 cells assessed as cell viability at 100 uM measured after 48 hrs by WST-1 assay relative to control; format: cell-based; conditions: read-out: Activity; procedure, shortened: as §1
Jurkat [22] = assay: Cytotoxicity against human Jurkat cells assessed as cell viability at 10 uM measured after 48 hrs by WST-1 assay relative to control; format: functional; conditions: read-out: Activity; procedure, shortened: as §1
HT-29 [23] = assay: Cytotoxicity against human HT-29 cells assessed as cell viability at 10 uM measured after 48 hrs by WST-1 assay relative to control; format: functional; conditions: read-out: Activity; procedure, shortened: as §1
A549 [24] = assay: Cytotoxicity against human A549 cells assessed as cell viability at 10 uM measured after 48 hrs by WST-1 assay relative to control; format: functional; conditions: read-out: Activity; procedure, shortened: as §1
A549 [25] = assay: Cytotoxicity against human A549 cells assessed as maximum tolerated concentration incubated for 24 hrs by MTT assay; format: functional
Procedure, shortened: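 A-549 cells in DMEM with 10% FBS and 1% penicillin-streptomycin, left to attach overnight. Compounds made up in PBS, serially diluted in DMEM, incubated 24 h, then viability read by MTT reduction against untreated controls on each plate. MTC taken as the highest concentration showing no significant difference from non-treated control (t-test).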

SAOS-2 [26] = assay: Cytotoxicity against human SAOS-2 cells assessed as cell viability at 10 uM measured after 48 hrs by WST-1 assay relative to control; format: functional; conditions: read-out: Activity; procedure, shortened: as §1
MCF7 [27] = assay: Cytotoxicity against human MCF7 cells assessed as cell viability at 100 uM measured after 48 hrs by WST-1 assay relative to control; format: functional; conditions: read-out: Activity; procedure, shortened: as §1
A549 [28] = assay: Cytotoxicity against human A549 cells assessed as reduction in cell viability incubated for 24 hrs by MTT assay; format: functional, cell-based; conditions: A549, 24 h
Procedure, shortened: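 A-549 cells in DMEM with 10% FBS and 1% penicillin-streptomycin were attached overnight. Compounds were prepared in PBS and serially diluted in DMEM, then incubated 24 h. Viability was read by colorimetric MTT reduction against an untreated control on each plate (100%). IC50 came from four-parameter nonlinear regression of the log concentration-response curve, mean ± SEM. MTC is the highest concentration not differing from control (t-test).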

HeLa [29] = assay: Cytotoxicity against human HeLa cells assessed as cell viability at 10 uM measured after 48 hrs by WST-1 assay relative to control; format: functional; conditions: read-out: Activity; procedure, shortened: as §1
PANC-1 [30] = assay: Cytotoxicity against human PANC-1 cells assessed as cell viability at 10 uM measured after 48 hrs by WST-1 assay relative to control; format: functional; conditions: read-out: Activity; procedure, shortened: as §1
HeLa [31] = assay: Cytotoxicity against human HeLa cells assessed as cell viability at 100 uM measured after 48 hrs by WST-1 assay relative to control; format: functional; conditions: read-out: Activity; procedure, shortened: as §1
MCF7 [32] = assay: Cytotoxicity against human MCF7 cells assessed as cell viability at 10 uM measured after 48 hrs by WST-1 assay relative to control; format: functional; conditions: read-out: Activity; procedure, shortened: as §1
MCF7 [33] = assay: Cytotoxicity against human MCF7 cells assessed as growth percent at 100 uM by WST-1 assay relative to control; format: functional; conditions: MCF7, read-out: Activity, time 48 hrs
HT-29 [34] = assay: Cytotoxicity against human HT-29 cells assessed as cell viability at 100 uM measured after 48 hrs by WST-1 assay relative to control; format: functional; conditions: read-out: Activity; procedure, shortened: as §1
MOLT-4 [35] = assay: Radioprotective activity against gamma irradiation-induced apoptosis in human MOLT-4 cells assessed as viable cells at 100 uM pretreated with compound for 1 hr followed by gamma irradiation and measured after 24 hrs by annexinV/propidium iodide staining based flow cytometry (reference value: 40 %); format: functional; conditions: MOLT-4, light or radiation study, time 25 hrs, read-out: Activity

Structure (SMILES): COc1cccc2c1C(=O)c1c(O)c3c(c(O)c1C2=O)C[C@@](O)(C(=O)CO)C[C@@H]3O[C@H]1C[C@H](N)[C@H](O)[C@H](C)O1 [DOXORUBICIN]
- viability at 1 µM (MCF7 [1]): 32%
- viability at 1 µM (HeLa [2]): 76%
- viability at 1 µM (A549 [3]): 42%
- viability at 1 µM (SAOS-2 [4]): 22%
- viability at 48 h, 1 µM [5]: 22%
- viability at 1 µM (HT-29 [6]): 55%
- viability at 1 µM (PANC-1 [7]): 78%
- viability at 1 µM (A2780 [8]): 8%
- viability at 1 µM (Jurkat [9]): 2%
- viability at 1 µM (MOLT-4 [10]): 1%

Structure (SMILES): OCCN1CCN(CC(O)COc2cccc3ccccc23)CC1 (stereo not given)
- viability at 100 µM (Jurkat [11]): 76%
- viability at 100 µM (PANC-1 [12]): 101%
- viability at 100 µM (A2780 [13]): 77%
- viability at 100 µM (MOLT-4 [14]): 83%
- viability at 100 µM (A549 [15]): 107%
- viability at 10 µM (A2780 [16]): 97%
- viability at 48 h, 10 µM [17]: 102%
- growth at 100 µM (HT-29 [18]): 53%
- viability at 10 µM (MOLT-4 [19]): 98%
- viability at 100 µM (SAOS-2 [20]): 97%
- viability at 48 h, 100 µM [21]: 78%
- viability at 10 µM (Jurkat [22]): 96%
- viability at 10 µM (HT-29 [23]): 93%
- viability at 10 µM (A549 [24]): 98%
- MTD (A549 [25]): 0.07 mM
- viability at 10 µM (SAOS-2 [26]): 97%
- viability at 100 µM (MCF7 [27]): 64%
- IC50 (A549 [28]): 420 µM
- viability at 10 µM (HeLa [29]): 99%
- viability at 10 µM (PANC-1 [30]): 102%
- viability at 100 µM (HeLa [31]): 129%
- viability at 10 µM (MCF7 [32]): 103%
- growth at 100 µM (MCF7 [33]): 64%
- viability at 100 µM (HT-29 [34]): 53%
- viability at 100 µM (MOLT-4 [35]): 59%
